Screening data as filed in PubChem BioAssay.
KCNQ1 act: potentiators or activators of human KCNQ1 potassium channel; CHO-K1 KCNQ1, thallium flux FluxOR fluorescence; active compounds read high; actives 0.35% (n = 310,000); AID 2648; B-score at 10 µM; P51787;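 active means fluorescence ratio B-score, a plate-corrected score, at least three library SD, with initial intensity B-score within 5 SD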
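assay system = CHO-K1 cells stably expressing KCNQ1 | medium = assay buffer, equal DMSO in all wells | timing = 37 °C overnight plating, 90-min dark dye load, 20-min compound pretreatment | measured by = kinetic FluxOR thallium fluorescence, 10-s 1-Hz baseline, 110-s post-stimulus read | measure = fluorescence change relative to baseline, converted to B score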
Kir21 inh: blocks the mouse Kir2.1 inward-rectifier potassium channel; AID 1672; P35561; actives 0.85% (n = 310,000); B-score at 10 µM; HEK293-Kir2.1, FluxOR thallium flux fluorescence; active compounds read low;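 active means fluorescence ratio B-score at or below minus 3 SD of library scores, with starting-brightness B-score within 2 SD, cut at about -4.2 in these data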;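 further: channel flux triggered by added potassium and thallium sulfate stimulus; B-score of peak minus minimum fluorescence over baseline after thallium stimulus; more negative B-score means stronger Kir2.1 block with less thallium influx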
KCNK3 block: human KCNK3 channel inhibition, primary screen. O14649. AID 602410. CHO-KCNK3 thallium flux, FluxOR fluorescence; active compounds read low. actives 0.84% (n = 340,000). B-score at 10 µM;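 active means B-score under library mean minus 4 SD, starting fluorescence ratio at most library mean plus 5 SD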;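 further: more negative B-score means stronger inhibition of thallium flux through KCNK3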
Target sequence (O14649 whole entry, looked up): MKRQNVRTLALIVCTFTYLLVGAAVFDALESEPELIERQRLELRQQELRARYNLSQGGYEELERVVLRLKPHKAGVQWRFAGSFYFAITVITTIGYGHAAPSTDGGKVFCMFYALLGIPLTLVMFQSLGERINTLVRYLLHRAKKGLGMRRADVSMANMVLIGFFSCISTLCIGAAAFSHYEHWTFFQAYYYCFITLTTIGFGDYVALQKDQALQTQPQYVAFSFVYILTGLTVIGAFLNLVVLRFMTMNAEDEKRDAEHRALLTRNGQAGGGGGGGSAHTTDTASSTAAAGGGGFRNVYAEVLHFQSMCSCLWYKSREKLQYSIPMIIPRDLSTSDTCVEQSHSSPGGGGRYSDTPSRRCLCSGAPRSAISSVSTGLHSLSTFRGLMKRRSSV
KCNQ1 inh: blocks the human KCNQ1 potassium channel. P51787. AID 2642. actives 1.3% (n = 310,000). CHO-K1 KCNQ1, FluxOR thallium flux fluorescence; active compounds read high. B-score at 10 µM;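 active means compounds whose thallium flux B-score, printed positive for inhibition, exceeds three library SD while starting fluorescence stays within three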;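 further: channel opened by potassium depolarization with thallium stimulus after 20 min compound exposure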
hERG rescue: shields human hERG channel from block by proarrhythmic agents; CHO-hERG, FluxOR thallium flux, dofetilide IC70 present; AID 1511; actives 0.51% (n = 310,000); activation (rescue from dofetilide block), less the hit threshold, % at 10 µM;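 active means activation above the mean of controls blocked by dofetilide plus 5 SD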;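 further: thallium influx through hERG after potassium depolarization seen as dye fluorescence rise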
KCNK9 block: blocks the human KCNK9 two-pore domain potassium channel; actives 1.2% (n = 310,000); AID 488922; B-score at 10 µM; Q9NPC2; HEK293 KCNK9, FluxOR thallium flux fluorescence; active compounds read low;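 active means ratio B-score over 3 SD below the library mean, with starting fluorescence within 5 SD of its mean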;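 further: negative B-score means less thallium flux so channel inhibition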
KCNK9 inh conf: human KCNK9 inhibitor confirmation; AID 492992; shares compounds with KCNK9 block; actives 43% (n = 4,900); HEK293 KCNK9 cells, FluxOR thallium flux fluorescence; inhibition, % at 10 µM;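 active means thallium signal inhibited by more than 5 SD of the compound-free buffer control wells, on both duplicate plates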;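 further: 0% = assay buffer control wells without compound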
Kir21 sel: tests whether KCNK9 modulators also affect mouse Kir2.1; shares compounds with KCNK9 block; Kir2.1 cells, FluxOR thallium flux fluorescence; inhibition, % at 10 µM; actives 4% (n = 4,900); AID 492993;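 active means thallium signal drop more than 5 SD beyond the mean of the no-compound control wells, seen in both duplicate plates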;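 further: signal is fluorescence rise after thallium addition divided by baseline fluorescence; plate controls were assay buffer only for no effect and full block by chlorpromazine control for full effect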
KCNK9 uninduced: second check of KCNK9 modulator effects in non-induced HEK293 cells; shares compounds with KCNK9 block; FluxOR thallium flux; inhibition, % at 10 µM; actives 40% (n = 4,900); AID 492997;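 active means thallium signal drop beyond 5 SD of the untreated control mean, on both duplicate plates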;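 further: plate controls were buffer only IC0 wells for no effect and SID17386958 at its maximal inhibitory level for full effect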
KCNK3 inh conf: human KCNK3 channel inhibition, confirmation assay; CHO-KCNK3 thallium flux, FluxOR fluorescence; 0% buffer, 100% carvedilol maximal block; AID 651638; ratio percent of control, % at 10 µM; shares compounds with KCNK3 block; actives 99% (n = 2,400);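 active means ratio percent of control, averaged over triplicates, above buffer control mean plus 5 SD, cut at about 64% in these data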;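 further: ratio is the fluorescence rise from min to max over baseline after thallium stimulus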
KCNK3 noninduced: activity in cells without induced KCNK3 expression. shares compounds with KCNK3 block. non-induced KCNK3 parental cells, FluxOR thallium flux; active compounds read low. thallium flux ratio (lower = more inhibition) at 10 µM. actives 40% (n = 2,400);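 active means thallium flux ratio, averaged over three wells, more than 5 SD below the buffer control mean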;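 further: host cells are CHO cells without KCNK3 induction; ratio is peak minus trough fluorescence over baseline then normalized to buffer controls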
* = called active by the depositor; i = inactive; x = no result given. Only some compounds are listed: those with a hit (about 3.7% of all), similar ones and a draw of the others.

SMILES	KCNQ1 act	Kir21 inh	KCNK3 block	KCNQ1 inh	hERG rescue	KCNK9 block	KCNK9 inh conf	Kir21 sel	KCNK9 uninduced	KCNK3 inh conf	KCNK3 noninduced
Cc1ccc(NC(=O)C2CC(=O)Nc3nncn32)cc1 (stereo not given)	i	-0.73	i	i	-1.4	i	x	x	x	x	x
CC(C)(C)n1nnnc1C(c1ccc(C(F)(F)F)cc1)N(Cc1ccccc1)Cc1ccco1 (stereo not given)	i	0.74	i	6*	-4.0	-10.7*	52.0%*	i	33.0%*	x	x
C/C(=N\NC(=O)COc1ccc(C)cc1C(C)C)c1cc2ccccc2o1	i	1.1	i	i	-0.5	i	i	i	i	x	x
COc1cccc(CNCC(O)(c2ccc(Cl)cc2)c2ccc(Cl)cc2)c1	i	-0.38	i	7*	-29.4	-13.4*	i	i	38.0%*	139.3*	0.154*
Cc1ccc(Nc2nc(CSc3nnnn3-c3ccccc3)cs2)cc1	i	0.33	i	i	-4.1	-11*	47.0%*	i	35.0%*	100.0*	i
Fc1ccc(C(CCCn2nnc(-c3cccnc3)n2)c2ccc(F)cc2)cc1	i	0.01	-15.3*	15*	-17.6	-12.5*	55.0%*	i	37.5%*	148.3*	i
Cc1ccc(S(=O)(=O)Cn2nnnc2CN(Cc2ccco2)Cc2cccs2)cc1	i	-0.74	i	i	-6.8	i	x	x	x	x	x
Cc1ccc(S(=O)(=O)Nc2ccc(O)c3ncccc23)cc1	i	-2.34	i	i	-5.9	i	x	x	x	x	x
C/C(=N\Nc1cc(C)nc(-c2ccccc2)n1)c1cccc([N+](=O)[O-])c1	i	-0.05	-9.71*	i	-5.4	-10.9*	50.0%*	i	32.0%*	103.0*	i
COc1ccc(Cl)cc1C(=O)NNC(=O)CSc1nncn1C	x	x	i	x	x	x	x	x	x	x	x
O=S(=O)(c1ccc(Br)s1)N1CCC(Cc2ccccc2)CC1	i	0.89	-9.15*	i	-18.7	i	i	i	i	99.7*	i
CN(N=Nc1cccc([N+](=O)[O-])c1)c1cccc([N+](=O)[O-])c1	i	-0.03	i	i	-10.8	-10.6*	i	i	33.5%*	90.0*	i
Cc1cccc(Oc2cc(NC(=O)c3ccccc3)cc([N+](=O)[O-])c2)c1	i	-0.96	-11.6*	6*	-18.9	-11.7*	64.0%*	i	39.0%*	133.0*	0.149*
Cc1cccc(OCC(=O)Nc2ccccc2N2CCCCC2)c1	i	-0.49	-9.91*	i	-9.7	-9.92*	77.0%*	i	47.0%*	98.3*	i
Cc1cc(C(=O)CSc2nnc(N)s2)c(C)n1Cc1cccs1	i	0.73	i	i	-8.7	i	x	x	x	x	x
CCn1nc(C(=O)Nc2cccc(C(F)(F)F)c2)c(Cl)c1Cl	i	-0.13	i	i	-7.0	-8.93*	46.0%*	i	28.0%*	x	x
Cc1ccc(CN(C(=O)COc2ccc(Br)cc2)C2CCS(=O)(=O)C2)o1 (stereo not given)	i	0.57	i	i	-5.8	i	x	x	x	x	x
O=C(COc1ccccc1)Nc1ccccc1N1CCN(c2ccc(F)cc2)CC1	i	-0.28	i	i	-2.5	-8.64*	i	i	27.5%*	x	x
COc1ccccc1CNC(=O)COC(=O)CSc1ccc(Cl)cc1	i	0.18	i	i	-6.8	i	x	x	x	x	x
CCOC(=O)C1=C(CSc2nc(CC)c(C)cc2C#N)OC(N)=C(C#N)C1c1ccc(OC)cc1 (stereo not given)	i	0.86	-9.18*	i	-9.3	-9.72*	54.5%*	i	45.0%*	112.0*	0.152*
Cc1nn(-c2ccccc2)c(Cl)c1/C=N/NC(=O)c1ccccc1F	i	0.6	-11.1*	i	-25.9	-14.4*	57.0%*	i	23.5%*	101.0*	i
C/C(CC(=O)Nc1ccccn1)=N\NC(=O)c1cnccn1	i	0.28	i	i	-6.0	i	x	x	x	x	x
Cc1ccccc1Sc1c(C#N)c(-c2ccccc2)nn1C	i	-1.62	-11.6*	i	-10.6	-8.62*	42.0%*	i	50.0%*	122.7*	0.129*
Cc1ccc(Nc2nnc(SC(C)C(=O)NCC3CCCO3)s2)cc1 (stereo not given)	x	x	i	x	x	x	x	x	x	x	x
O=C(CN(C(=O)c1ccccc1Cl)C1CCCCC1)Nc1ccc(Cl)c([N+](=O)[O-])c1	i	-0.37	i	8*	-15.2	-11.4*	36.0%*	i	29.0%*	98.0*	0.159*
SMILES	KCNQ1 act	Kir21 inh	KCNK3 block	KCNQ1 inh	hERG rescue	KCNK9 block	KCNK9 inh conf	Kir21 sel	KCNK9 uninduced	KCNK3 inh conf	KCNK3 noninduced
O=[N+]([O-])c1cccc(C2CC(c3ccccc3)=NN2c2ccccc2)c1 (stereo not given)	i	1.52	i	i	-5.0	-10.1*	56.5%*	i	28.0%*	94.0*	i
Cc1ccc(C2=NN(C(=O)CCC(=O)O)C(c3ccc4c(c3)OCO4)C2)cc1 (stereo not given)	i	-0.92	i	i	-8.2	i	x	x	x	x	x
CC1(C)Cc2c(C#N)c(N3CCCC3)nc(-c3ccco3)c2CO1	i	0.39	i	i	-25.6	i	i	i	i	x	x
CC/C(=N\NC(N)=O)c1ccc(OC(F)F)cc1	i	0.59	i	i	-11.3	i	x	x	x	x	x
O=S(=O)(c1ccccc1)N1CCN(C(=S)Nc2ccccc2Cl)CC1	i	0.51	i	i	-12.9	i	x	x	x	x	x
CC(C)OC(=O)NC(c1ccccc1)C(Cl)(Cl)Cl (stereo not given)	i	-0.92	i	i	-17.5	i	x	x	x	x	x
Cc1cc(C)c2sc(N(CCN(C)C)C(=O)c3ccc4ccccc4c3)nc2c1	i	0.94	i	i	-15.7	i	x	x	x	x	x
